Screening results: PubChem, Johns Hopkins Ion Channel Center
Hits are enriched below; roughly 2.3% of the tested compounds scored in any of these assays.
TRPC6 activator – activates the mouse TRPC6 cation channel; 0.13% of 310,000 active; B-score at 10 µM; Q61143; HEK293-TRPC6 membrane potential dye fluorescence; stronger effect = higher value;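 active = B-score of the integrated fluorescence ratio above library mean plus 3 SD, and starting fluorescence ratio within library mean plus 5 SD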;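 note: higher score means more depolarization so channel activation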
Target sequence (Q61143 whole entry, looked up): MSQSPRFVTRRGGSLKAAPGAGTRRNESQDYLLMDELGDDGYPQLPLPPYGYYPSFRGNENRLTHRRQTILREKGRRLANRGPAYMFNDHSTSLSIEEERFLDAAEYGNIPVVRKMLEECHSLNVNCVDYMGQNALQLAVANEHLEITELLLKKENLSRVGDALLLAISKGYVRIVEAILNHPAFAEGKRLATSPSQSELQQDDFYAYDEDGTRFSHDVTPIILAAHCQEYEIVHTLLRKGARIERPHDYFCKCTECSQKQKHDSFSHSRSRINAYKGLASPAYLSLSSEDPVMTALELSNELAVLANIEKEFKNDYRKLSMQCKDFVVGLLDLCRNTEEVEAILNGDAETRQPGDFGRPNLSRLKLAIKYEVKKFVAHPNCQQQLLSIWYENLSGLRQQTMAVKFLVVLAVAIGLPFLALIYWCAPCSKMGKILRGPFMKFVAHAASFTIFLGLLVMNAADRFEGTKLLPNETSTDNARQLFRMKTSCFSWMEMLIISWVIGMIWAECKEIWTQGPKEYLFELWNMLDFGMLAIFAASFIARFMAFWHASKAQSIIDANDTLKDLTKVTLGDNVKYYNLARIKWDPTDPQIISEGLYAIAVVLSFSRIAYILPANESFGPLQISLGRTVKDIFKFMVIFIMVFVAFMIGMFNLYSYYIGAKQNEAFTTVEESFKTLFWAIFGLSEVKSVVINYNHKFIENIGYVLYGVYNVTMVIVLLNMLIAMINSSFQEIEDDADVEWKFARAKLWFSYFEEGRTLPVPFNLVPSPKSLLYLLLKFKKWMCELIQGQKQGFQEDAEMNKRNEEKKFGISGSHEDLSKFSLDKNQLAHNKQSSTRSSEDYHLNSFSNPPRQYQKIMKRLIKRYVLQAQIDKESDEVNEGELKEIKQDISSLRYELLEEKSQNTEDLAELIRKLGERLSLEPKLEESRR
TRPC4 potent – TRPC4 (mouse) allosteric potentiation | HEK293 TRPC4beta/mu-opioid, DAMGO EC20, Fluo-4 Ca2+ flux; stronger effect = higher value | B-score at 10 µM | 0.42% of 310,000 active;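 active = B-score of calcium response area above 5 SD of library B-scores, with initial fluorescence ratio within 5 SD of library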;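 note: B-score of integrated fluorescence ratio over time as area under calcium response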
TRPC4 agonist – opens the mouse TRPC4 cation channel; Q9QUQ5; HEK293 TRPC4beta/mu-opioid, Fluo4 calcium fluorescence; stronger effect = higher value; B-score at 10 µM; 0.49% of 310,000 active; AID 2237;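 active = B-score above 5 SD of library B-scores, and initial fluorescence ratio not above library mean plus 5 SD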;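 note: positive B-score marks a calcium rise read as TRPC4 activation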
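Incubation: 45 min room-temperature Fluo4 loading, 110 s read / System: HEK293 cells stably co-expressing mouse TRPC4beta and mu-opioid receptor / Signal: Fluo4 fluorescence, kinetic / Control set: buffer (low) and maximal DAMGO (high) / Measure: integrated baseline-normalised fluorescence ratio, converted to per-well B score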
TRPC4 block – inhibitors of mouse TRPC4 channel; Q9QUQ5; HEK293 TRPC4beta/mu-opioid, DAMGO-evoked Fluo4 calcium flux; stronger effect = lower value; B-score at 10 µM; 0.39% of 300,000 active;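 active = B-score over 3 SD under the library average, no early fluorescence shift, positive overall ratio signal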
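Signal: kinetic Fluo4 fluorescence imaging of calcium influx. Material: stable TRPC4beta/mu-opioid receptor HEK293 cells. Probe or stimulus: DAMGO in two steps, submaximal then maximal.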
TRPC6 inh – mouse TRPC6 channel inhibition; 1.1% of 310,000 active; B-score at 10 µM; Q61143; HEK293-TRPC6, membrane potential dye, ACh-evoked depolarization; stronger effect = lower value;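 active = B-score under library mean minus 3 SD, initial fluorescence not abnormally high, positive integrated signal ratio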;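 note: B-score derived from integrated fluorescence ratio over the kinetic read; more negative B-score means stronger inhibition of depolarization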
TRPC4 sel inh 2 – second check of whether TRPC6 inhibitors also affect mouse TRPC4; shares compounds with TRPC6 inh; HEK293 TRPC4/MOR, membrane potential dye fluorescence; channel activated by saturating DAMGO dose; inhibition, % at 10 µM; 42% of 920 active;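 active = compounds whose fluorescence signal differed from control wells by over 3 SD, either direction, in both duplicate plates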
TRPC4 spec – selectivity of TRPC6 inhibitors: effect on mouse TRPC4; AID 2777; HEK293 TRPC4/mu-opioid, membrane potential fluorescence; shares compounds with TRPC6 inh; 61% of 920 active; activity change, negative = inhibition, % at 10 µM;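 active = rise or fall in signal beyond 3 SD of buffer-only wells in both replicate plates, either sign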;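 note: integrated kinetic ratio of fluorescence range over baseline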
HEK293 MPD ctr 2-1 – second check of TRPC6 inhibitor effects in parental HEK293 cells; shares compounds with TRPC6 inh; parental HEK293 membrane potential dye fluorescence; maximal acetylcholine challenge after compound addition; signal change vs control, % at 10 µM; 31% of 920 active;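 active = membrane potential signal moving either way by over 3 SD of the maximum-effect control, in both duplicate plates, meaning non-specific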
HEK293 MPD ctr-1 – checks TRPC6 inhibitor effects in parental HEK293 cells | membrane potential signal change, % at 10 µM | parental HEK293 membrane potential dye fluorescence | shares compounds with TRPC6 inh | 60% of 920 active | AID 2780;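 active = membrane potential signal shifting up or down by more than 3 SD of buffer-only wells, on both duplicate plates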
HEK293 MPD ctr-2 – checks TRPC6 modulator effects in parental HEK293 cells; shares compounds with TRPC6 inh; membrane potential signal change, % at 10 µM; membrane potential dye fluorescence; 51% of 2,400 active;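 active = membrane potential signal moves up or down beyond 5 SD from buffer-only wells, on both duplicate plates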
HEK293 MPD ctr 2-2 – parental HEK293 nonspecific activity of TRPC6 modulators, second screen; shares compounds with TRPC6 inh; membrane potential dye fluorescence; after compound, maximal acetylcholine stimulation; inhibition, % at 10 µM; 14% of 2,400 active;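 active = membrane potential signal drops by more than 5 SD from the mean control signal, in both duplicate plates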;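 note: plate controls were acetylcholine ECmax control wells for no effect and buffer only wells for full effect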
TRPC4/MOR mod – selectivity of TRPC6 modulators against mouse TRPC4. shares compounds with TRPC6 inh. HEK293 TRPC4/mu-opioid, membrane potential fluorescence. percent change from control (negative = decrease, positive = increase), % at 10 µM. 69% of 2,400 active. AID 488927;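 active = membrane potential signal moved up or down beyond 5 SD of buffer control wells, in both duplicate plates, actives on both sides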;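 note: plate controls were assay buffer wells for no effect and DAMGO maximal-effect wells for full effect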
TRPC4 ctr inh 2 – mouse TRPC4 off-target activity of TRPC6 modulators, second screen; 55% of 2,400 active; inhibition, % at 10 µM; AID 488928; shares compounds with TRPC6 inh; HEK293 TRPC4/mu-opioid, membrane potential dye fluorescence; stimulated with maximal-effect DAMGO;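 active = drop in membrane potential signal beyond 5 SD of the control wells in both duplicate plates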;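 note: TRPC4 counter screen for TRPC6 hits run under conditions tuned for TRPC6 not TRPC4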
TRPC6 inh conf – mouse TRPC6 inhibitor confirmation | shares compounds with TRPC6 inh | HEK293-TRPC6, membrane potential dye, ACh-evoked depolarization | inhibition, % at 10 µM | 43% of 3,300 active;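 active = fluorescence ratio falls more than 5 SD below the full-stimulation control mean, in both duplicate runs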;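 note: integrated fluorescence ratio of peak minus minimum over baseline after agonist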
TRPC6 act conf – confirmation of mouse TRPC6 activators. shares compounds with TRPC6 inh. HEK293-TRPC6 membrane potential dye fluorescence, FDSS. activation, % at 10 µM. 11% of 2,800 active;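 active = ratio signal rise beyond 5 SD above unstimulated control wells' mean, seen in both duplicate runs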;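 note: plate controls were buffer EC0 wells for no effect and acetylcholine ECmax response for full effect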
* = called active by the depositor.

For CCOc1ccc(C(=O)OCC(=O)N2CCCC2)cc1 the results were TRPC6 activator inactive, TRPC4 potent inactive, TRPC4 agonist inactive, TRPC4 block inactive and TRPC6 inh inactive.
COc1ccc(Cl)cc1NC(=O)CCN1CCN(Cc2ccccc2)CC1 was read as TRPC6 activator inactive, TRPC4 potent inactive, TRPC4 agonist inactive, TRPC4 block inactive and TRPC6 inh inactive.
Screening Cc1onc(-c2c(Cl)cccc2Cl)c1C(=O)N1CCc2ccccc21 returned TRPC6 activator inactive, TRPC4 potent inactive, TRPC4 agonist inactive, TRPC4 block inactive, TRPC6 inh -5.1*, HEK293 MPD ctr-2 inactive, HEK293 MPD ctr 2-2 inactive, TRPC4/MOR mod 12%*, TRPC4 ctr inh 2 inactive, TRPC6 inh conf inactive and TRPC6 act conf inactive.
For COc1ccc(C(=O)CN2CCN(CCN3C(=O)c4cccc5cccc(c45)C3=O)CC2)cc1 the results were TRPC6 activator inactive, TRPC4 potent 15*, TRPC4 agonist inactive, TRPC4 block inactive and TRPC6 inh inactive.
Screening COc1ccc(/C=N/Nc2nc3ccccc3[nH]2)cc1OC returned TRPC6 activator inactive, TRPC4 potent inactive, TRPC4 agonist inactive, TRPC4 block inactive, TRPC6 inh -5.2*, HEK293 MPD ctr-2 -101%*, HEK293 MPD ctr 2-2 inactive, TRPC4/MOR mod -18%*, TRPC4 ctr inh 2 50%*, TRPC6 inh conf 59%* and TRPC6 act conf inactive.
CCC(=O)c1ccc(N2CCN(C(=O)c3ccccc3F)CC2)c(F)c1 was read as TRPC6 activator inactive, TRPC4 potent inactive, TRPC4 agonist inactive, TRPC4 block inactive and TRPC6 inh inactive.
`CCOc1ccc(-c2c(=O)n(OCc3ccc([N+](=O)[O-])cc3)c3ccccc3[n+]2[O-])cc1` gave TRPC6 activator inactive, TRPC4 potent inactive, TRPC4 agonist inactive, TRPC4 block inactive and TRPC6 inh inactive.
`CC[n+]1c(/C=C(\C)SC)sc2ccccc21` gave TRPC6 activator inactive, TRPC4 potent inactive, TRPC4 agonist inactive, TRPC4 block inactive, TRPC6 inh -10*, HEK293 MPD ctr-2 -262%*, HEK293 MPD ctr 2-2 82%*, TRPC4/MOR mod -42%*, TRPC4 ctr inh 2 58%*, TRPC6 inh conf 56%* and TRPC6 act conf inactive.
Screening CC(C)(C)CC(=O)Nc1nnc(C(F)(F)F)s1 returned TRPC6 activator inactive, TRPC4 potent inactive, TRPC4 agonist inactive, TRPC4 block inactive and TRPC6 inh inactive.
CC(=O)Nc1cccn(Cc2c(Cl)cccc2Cl)c1=O was read as TRPC6 activator inactive, TRPC4 potent inactive, TRPC4 agonist inactive, TRPC4 block inactive and TRPC6 inh inactive.
For O=C(CCOc1ccccc1)NCC(c1ccco1)N1CCCCC1 (centres undefined) the results were TRPC6 activator inactive, TRPC4 potent inactive, TRPC4 agonist inactive, TRPC4 block inactive, TRPC6 inh -5.6*, HEK293 MPD ctr-2 inactive, HEK293 MPD ctr 2-2 inactive, TRPC4/MOR mod 12%*, TRPC4 ctr inh 2 inactive and TRPC6 inh conf inactive.
Screening OCCNc1nc(-c2ccccc2)nc2ccccc12 returned TRPC6 activator inactive, TRPC4 potent inactive, TRPC4 agonist inactive, TRPC4 block inactive and TRPC6 inh inactive.
COc1ccc(C)cc1N=Nc1ccc(O)c2ncccc12 was read as TRPC6 activator inactive, TRPC4 potent inactive, TRPC4 agonist inactive, TRPC4 block inactive, TRPC6 inh -5.1*, HEK293 MPD ctr-2 -135%*, HEK293 MPD ctr 2-2 inactive, TRPC4/MOR mod -34%*, TRPC4 ctr inh 2 73%*, TRPC6 inh conf inactive and TRPC6 act conf inactive.
`CCN(CC)CCSc1nnc2c3ccccc3n(CCc3ccccc3)c2n1` gave TRPC6 activator inactive, TRPC4 potent inactive, TRPC4 agonist inactive, TRPC4 block inactive, TRPC6 inh -7.5*, TRPC4 sel inh 2 18%*, TRPC4 spec 0.5%*, HEK293 MPD ctr 2-1 inactive, HEK293 MPD ctr-1 -198%*, TRPC6 inh conf inactive and TRPC6 act conf inactive.
`COc1cccc(NC(=O)COc2ccc(C(=O)N3CCN(C)CC3)cc2)c1` gave TRPC6 activator inactive, TRPC4 potent inactive, TRPC4 agonist inactive, TRPC4 block inactive and TRPC6 inh inactive.
`O=C(c1cc2ccccc2o1)N1CCN(c2ccccn2)CC1` gave TRPC6 activator inactive, TRPC4 potent inactive, TRPC4 agonist inactive, TRPC4 block inactive and TRPC6 inh inactive.
COc1cc(/C=C2/C(=O)N(c3ccc(C(=O)O)cc3)N=C2C)cc(OC)c1O was read as TRPC6 activator inactive, TRPC4 potent inactive, TRPC4 agonist inactive, TRPC4 block inactive and TRPC6 inh inactive.
